What was measured:
[1] = Drug uptake in human Hep2 cell golgi at 10 uM after 18 hrs by fluorescence microscopic analysis; type: ADME, cell-based; details: hep-2, 18 h
Procedure, shortened: (§1)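 HEp2 cells grown 48 h on glass-bottom wells, then exposed to 10 µM compound for 18 h. Co-stained 30 min at 37 °C with LysoSensor Green 50 nM, MitoTracker Green 250 nM, ER Tracker Blue/White 100 nM or BODIPY FL C5 ceramide. Washed three times with PBS. Organelle sites scored by fluorescence overlay microscopy as major or minor.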

HEp-2 [2] = assay: Drug uptake in human Hep2 cells at 10 uM measured up to 25 hrs by […]; type: ADME, cell-based; details: hep-2, 24 h, in the assay text read “24 hrs” for “25 hrs”
Procedure, shortened: (§2)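 HEp2 cells plated 7500/well and grown 48 h. Given 10 µM compound (final DMSO ≤1%, Cremophor 0.1%) for 0, 1, 2, 4, 8, 12 and 24 h. Washed with PBS and lysed in 0.25% Triton X-100. Intracellular compound read by intrinsic fluorescence (ex 355/em 650 nm) in a plate reader and normalized to cell number by CyQuant.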

HEp-2 [3] = assay: Cytotoxicity against human Hep2 cells after overnight incubation followed by cells irradiated with 1 J/cm'2 light for 20 mins measured after overnight incubation by celltiter blue assay; type: functional, cell-based; details: HEp-2, light or radiation study
Procedure, shortened: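 HEp2 cells in 50:50 DMEM:AMEM with 5% FBS, passages 4–15, plated 7500/well and grown 48 h. Loaded overnight at 6.25–100 µM. Medium then swapped for one with 50 mM HEPES pH 7.2. Irradiated 20 min with a 100 W halogen lamp through a 610 nm long-pass filter (~1 J/cm2), IR cut by 10 mm water, plate on ice-water. Incubated overnight at 37 °C, then CellTiter Blue viability read.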

[4] = Drug uptake in human Hep2 cell lysosomes at 10 uM after 18 hrs by fluorescence microscopic analysis; type: ADME, cell-based, Lysosome; details: hep-2, 18 h; procedure, shortened: as §1
HEp-2 [5] = assay: Cytotoxicity against human Hep2 cells under dark condition after 18 hrs by celltiter blue assay; type: functional, cell-based; details: HEp-2, 18 h
Procedure, shortened: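 HEp2 cells (passages 4–15) plated 7500/well and grown 48 h. Two-fold serial dilutions from 400 to 50 µM applied for 18 h in the dark. Medium replaced, then CellTiter Blue added and incubated 4 h. Untreated cells taken as 100% viable, 0.2% saponin-treated as 0%.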

[6] = Drug uptake in human Hep2 cell mitochondria at 10 uM after 18 hrs by fluorescence microscopic analysis; type: ADME; details: hep-2, 18 h; procedure, shortened: as §1
[7] = Drug uptake in human Hep2 cell endoplasmic reticulum at 10 uM after 18 hrs by fluorescence microscopic analysis; type: ADME, cell-based; details: hep-2, 18 h; procedure, shortened: as §1
HEp-2 [8] = assay: Ratio of IC50 for cytotoxicity against human Hep2 cells under dark condition to IC50 for human Hep2 cells in presence of 1 J/cm'2 light; type: functional
HEp-2 [9] = assay: Drug uptake in human Hep2 cells at 10 uM after 24 hrs by fluorescence microscopic analysis relative to chlorin e6; type: ADME, cell-based; details: hep-2, 24 h; procedure, shortened: as §2

Row | Drug uptake [1] | Drug uptake (HEp-2 [2]) | Drug uptake [4] | Drug uptake [6] | Drug uptake [7] | fold change (FC) (HEp-2 [9]) | SMILES | IC50 (HEp-2 [3]) | IC50 (HEp-2 [5]) | Ratio IC50 (HEp-2 [8])
1 | Not Active | Active | Active | Not Active | Active |  | C=Cc1c(C)c2cc3nc(c(CC(=O)O)c4[nH]c(cc5nc(cc1[nH]2)C(C)=C5CC)c(C)c4C(=O)O)[C@@H](CCC(=O)O)[C@@H]3C [CHLORIN E6] | 20.8 µM | > 400 µM | >19.2
2 | Not Active | Active | Active | Active | Active |  | C=Cc1c(C)c2cc3nc(c(CC(=O)N[C@@H](CC(=O)O)C(=O)O)c4[nH]c(cc5nc(cc1[nH]2)C(C)=C5CC)c(C)c4C(=O)OC)[C@@H](CCC(=O)OC)[C@@H]3C | 4 µM | 373 µM | 93.4
3 | Active | Active | Active | Not Active | Active |  | C=Cc1c(C)c2cc3nc(c(CC(=O)OC)c4[nH]c(cc5nc(cc1[nH]2)C(C)=C5CC)c(C)c4C(=O)NCCNC(=O)[C@@H](N)CCCCN)[C@@H](CCC(=O)OC)[C@@H]3C | 1.34 µM | 268 µM | 200.3
4 | Active |  | Active | Not Active | Active | 18 | C=Cc1c(C)c2cc3nc(c(CC(=O)N[C@@H](CCCCN)C(=O)OC)c4[nH]c(cc5nc(cc1[nH]2)C(C)=C5CC)c(C)c4C(=O)OC)[C@@H](CCC(=O)OC)[C@@H]3C | 28.8 µM | > 400 µM | >13.9
5 | Active | Active | Active | Not Active | Active |  | C=Cc1c(C)c2cc3nc(c(CC(=O)OC)c4[nH]c(cc5nc(cc1[nH]2)C(C)=C5CC)c(C)c4C(=O)OC)[C@@H](CCC(=O)N[C@@H](CCCCN)C(=O)OC)[C@@H]3C | 26.2 µM | > 400 µM | >15.3
6 | Active | Active | Active | Active | Active |  | C=Cc1c(C)c2cc3nc(c(CC(=O)OC)c4[nH]c(cc5nc(cc1[nH]2)C(C)=C5CC)c(C)c4C(=O)N[C@@H](CC(=O)O)C(=O)O)[C@@H](CCC(=O)OC)[C@@H]3C | 0.61 µM | 285 µM | 466.6
7 | Active | Active | Active | Not Active | Active |  | C=Cc1c(C)c2cc3nc(c(CC(=O)OC)c4[nH]c(cc5nc(cc1[nH]2)C(C)=C5CC)c(C)c4C(=O)NCCC(=O)N[C@@H](CC(=O)O)C(=O)O)[C@@H](CCC(=O)OC)[C@@H]3C | 0.82 µM | 384 µM | 468.2

Source: ChEMBL document CHEMBL1955721, “Syntheses and cellular investigations of 17(3)-, 15(2)-, and 13(1)-amino acid derivatives of chlorin e(6)” (J Med Chem, 2011)
